Source: ChEMBL document CHEMBL2390929, “New nitric oxide donating 1,2,4-triazole/oxime hybrids: synthesis, investigation of anti-inflammatory, ulceroginic liability and antiproliferative activities” (Bioorg Med Chem, 2013)

Columns and labels:
MDA-MB-468 = test: Cytotoxicity against human MDA-MB-468 cells assessed as cell growth at 10^-5 M after 48 hrs by SRB assay; assay type: functional; conditions: MDA-MB-468, 48 h, read-out: Activity
Outline: (§1)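 NCI 60-cell-line primary one-dose screen across nine tumour subpanels. Compound added at a single concentration of 10^-5 M and cultures incubated 48 h. Endpoint was sulforhodamine B protein staining read spectrophotometrically, with growth expressed as percent of untreated control cells.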

T47D = test: Cytotoxicity against human T47D cells assessed as cell growth at 10^-5 M after 48 hrs by SRB assay; assay type: functional; conditions: read-out: Activity
Outline: (§2)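 NCI-60 one-dose screen across nine tumour subpanels. Each agent added once at 10^-5 M, cultures incubated 48 h. Endpoint is sulforhodamine B protein staining read spectrophotometrically. Output is percent growth of treated cells relative to untreated controls.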

BT-549 = test: Cytotoxicity against human BT549 cells assessed as cell growth at 10^-5 M after 48 hrs by SRB assay; assay type: functional; conditions: BT-549, 48 h, read-out: Activity; outline: as §1
MDA-MB-231 = test: Cytotoxicity against human MDA-MB-231 cells assessed as cell growth at 10^-5 M after 48 hrs by SRB assay; assay type: functional; conditions: MDA-MB-231, 48 h, read-out: Activity; outline: as §1
PC-3 = test: Cytotoxicity against human PC3 cells assessed as cell growth at 10^-5 M after 48 hrs by SRB assay; assay type: functional; conditions: PC-3, 48 h, read-out: Activity; outline: as §1
UO-31 = test: Cytotoxicity against human UO31 cells assessed as cell growth at 10^-5 M after 48 hrs by SRB assay; assay type: functional; conditions: UO-31, 48 h, read-out: Activity; outline: as §2
ACHN = test: Cytotoxicity against human ACHN cells assessed as cell growth at 10^-5 M after 48 hrs by SRB assay; assay type: functional; conditions: read-out: Activity; outline: as §1
A498 = test: Cytotoxicity against human A498 cells assessed as cell growth at 10^-5 M after 48 hrs by SRB assay; assay type: functional; conditions: A498, 48 h, read-out: Activity; outline: as §1
786-0 = test: Cytotoxicity against human 786-0 cells assessed as cell growth at 10^-5 M after 48 hrs by SRB assay; assay type: functional; conditions: 786-0, 48 h, read-out: Activity; outline: as §1
OVCAR-8 = test: Cytotoxicity against human OVCAR8 cells assessed as cell growth at 10^-5 M after 48 hrs by SRB assay; assay type: functional; conditions: OVCAR-8, 48 h, read-out: Activity; outline: as §1
OVCAR-3 = test: Cytotoxicity against human OVCAR3 cells assessed as cell growth at 10^-5 M after 48 hrs by SRB assay; assay type: functional; conditions: OVCAR-3, 48 h, read-out: Activity; outline: as §1
UACC-62 = test: Cytotoxicity against human UACC62 cells assessed as cell growth at 10^-5 M after 48 hrs by SRB assay; assay type: functional; conditions: UACC-62, 48 h, read-out: Activity; outline: as §2
UACC-257 = test: Cytotoxicity against human UACC257 cells assessed as cell growth at 10^-5 M after 48 hrs by SRB assay; assay type: functional; conditions: UACC-257, 48 h, read-out: Activity; outline: as §2
SK-MEL-2 = test: Cytotoxicity against human SK-MEL-2 cells assessed as cell growth at 10^-5 M after 48 hrs by SRB assay; assay type: functional; conditions: SK-MEL-2, 48 h, read-out: Activity; outline: as §1
MDA-MB-435 = test: Cytotoxicity against human MDA-MB-435 cells assessed as cell growth at 10^-5 M after 48 hrs by SRB assay; assay type: functional; conditions: MDA-MB-435, 48 h, read-out: Activity; outline: as §1
M14 = test: Cytotoxicity against human M14 cells assessed as cell growth at 10^-5 M after 48 hrs by SRB assay; assay type: functional; conditions: M14, 48 h, read-out: Activity; outline: as §1
LOX IMVI = test: Cytotoxicity against human LOXIMVI cells assessed as cell growth at 10^-5 M after 48 hrs by SRB assay; assay type: functional; conditions: read-out: Activity; outline: as §1
U-251 = test: Cytotoxicity against human U251 cells assessed as cell growth at 10^-5 M after 48 hrs by SRB assay; assay type: functional; conditions: U-251, 48 h, read-out: Activity; outline: as §2
SNB-19 = test: Cytotoxicity against human SNB19 cells assessed as cell growth at 10^-5 M after 48 hrs by SRB assay; assay type: functional; conditions: SNB-19, 48 h, read-out: Activity; outline: as §2
HCT-15 = test: Cytotoxicity against human HCT15 cells assessed as cell growth at 10^-5 M after 48 hrs by SRB assay; assay type: functional; conditions: HCT-15, 48 h, read-out: Activity; outline: as §1
NCI-H23 = test: Cytotoxicity against human NCI-H23 cells assessed as cell growth at 10^-5 M after 48 hrs by SRB assay; assay type: functional; conditions: NCI-H23, 48 h, read-out: Activity; outline: as §1
NCI-H226 = test: Cytotoxicity against human NCI-H226 cells assessed as cell growth at 10^-5 M after 48 hrs by SRB assay; assay type: functional; conditions: NCI-H226, 48 h, read-out: Activity; outline: as §1
HOP-92 = test: Cytotoxicity against human HOP92 cells assessed as cell growth at 10^-5 M after 48 hrs by SRB assay; assay type: functional; conditions: HOP-92, 48 h, read-out: Activity; outline: as §1
MOLT-4 = test: Cytotoxicity against human MOLT4 cells assessed as cell growth at 10^-5 M after 48 hrs by SRB assay; assay type: functional; conditions: MOLT-4, 48 h, read-out: Activity; outline: as §1
Rattus norvegicus [1] = test: Antiinflammatory activity in albino rat assessed as inhibition of carrageenan-induced paw edema at 0.28 mmol/kg, po after 4 hrs relative to control; assay type: functional
Outline: (§3)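 Adult male albino rats (120–140 g), four per group, fasted 24 h with water allowed. Test agent suspended in 0.5% w/v aqueous CMC and given orally at 0.28 mmol/kg; controls received CMC alone. After 30 min, 0.1 mL fresh 1% carrageenan in saline was injected subplantar into the right hind paw and saline into the left. Paw thickness was measured by Vernier caliper; % inhibition = [(VR−VL)control − (VR−VL)treated]/(VR−VL)control ×100. Mean ± SEM, one-way ANOVA.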

Rattus norvegicus [2] = test: Antiinflammatory activity in albino rat assessed as inhibition of carrageenan-induced paw edema at 0.28 mmol/kg, po after 1 hr relative to control; assay type: functional; outline: as §3
[3] = Induction of nitric oxide release in phosphate buffer at pH 7.4 at 0.1 mM after 6 hrs by Griess method in presence of 0.5 mM of N-acetylcysteine; assay type: physicochemical; conditions: pH 7.4, 6 h, 100 µM
Outline: (§4)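 Compound in DMF diluted to final 10^-4 M in 1:1 50 mM phosphate buffer pH 7.4/MeOH with 5×10^-4 M N-acetylcysteine, 37 °C. Aliquot mixed with Griess reagent, 10 min at room temperature, A546 read. Nitrite quantified against sodium nitrite standards (10–80 nmol/mL); NO expressed as mol/mol. n = 4 reaction mixtures per compound.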

[4] = Induction of nitric oxide release in phosphate buffer at pH 7.4 at 0.1 mM after 5 hrs by Griess method in presence of 0.5 mM of N-acetylcysteine; assay type: physicochemical; conditions: pH 7.4, 5 h, 100 µM; outline: as §4
[5] = Induction of nitric oxide release in phosphate buffer at pH 7.4 at 0.1 mM after 4 hrs by Griess method in presence of 0.5 mM of N-acetylcysteine; assay type: physicochemical; conditions: pH 7.4, 4 h, 100 µM; outline: as §4
[6] = Induction of nitric oxide release in phosphate buffer at pH 7.4 at 0.1 mM after 2 hrs by Griess method in presence of 0.5 mM of N-acetylcysteine; assay type: physicochemical; conditions: pH 7.4, 2 h, 100 µM; outline: as §4

| Compound | growth at 10 µM (MDA-MB-468) | growth at 10 µM (T47D) | growth at 10 µM (BT-549) | growth at 10 µM (MDA-MB-231) | growth at 10 µM (PC-3) | growth at 10 µM (UO-31) | growth at 10 µM (ACHN) | growth at 10 µM (A498) | growth at 10 µM (786-0) | growth at 10 µM (OVCAR-8) | growth at 10 µM (OVCAR-3) | growth at 10 µM (UACC-62) | growth at 10 µM (UACC-257) | growth at 10 µM (SK-MEL-2) | growth at 10 µM (MDA-MB-435) | growth at 10 µM (M14) | growth at 10 µM (LOX IMVI) | growth at 10 µM (U-251) | growth at 10 µM (SNB-19) | growth at 10 µM (HCT-15) | further results |
| --- | --- | --- | --- | --- | --- | --- | --- | --- | --- | --- | --- | --- | --- | --- | --- | --- | --- | --- | --- | --- | --- |
| C=CCn1c(SC/C(=N\O)c2ccccc2)nnc1-c1ccc(OC)c(OC)c1 | 105% | 90.4% | 124% | 94.4% | 96.5% | 77.9% | 97.8% | 97.4% | 119% | 96.8% | 110% | 99.9% | 102% | 100% | 105% | 123% | 88.2% | 94.2% | 99.5% | 99% | growth at 10 µM (NCI-H23): 91.5%; growth at 10 µM (NCI-H226): 103%; growth at 10 µM (HOP-92): 81.9%; growth at 10 µM (MOLT-4): 85.3%; inhibition in vivo at 280 µmol/kg (Rattus norvegicus [1]): 78%; inhibition in vivo at 280 µmol/kg (Rattus norvegicus [2]): 53%; Activity [3]: 0.13 mol/mol; Activity [4]: 0.24 mol/mol; Activity [5]: 0.17 mol/mol; Activity [6]: 0.15 mol/mol |
| CCn1c(SC/C(=N/O)c2ccccc2)nnc1-c1ccccc1 | 108% | 120% | 115% | 94.6% | 81.2% | 91.5% | 105% | 69.3% | 105% | 111% | 121% | 86.2% | 104% | 108% | 105% | 109% | 104% | 102% | 99% | 101% | growth at 10 µM (NCI-H23): 103%; growth at 10 µM (NCI-H226): 108%; growth at 10 µM (HOP-92): 62.5%; growth at 10 µM (MOLT-4): 94.8%; inhibition in vivo at 280 µmol/kg (Rattus norvegicus [1]): 73%; inhibition in vivo at 280 µmol/kg (Rattus norvegicus [2]): 65%; Activity [3]: 0.13 mol/mol; Activity [4]: 0.14 mol/mol; Activity [5]: 0.13 mol/mol; Activity [6]: 0.08 mol/mol |
